PubChem BioAssay AID1235 (PCMD, 2008)
In all, about 62,000 compounds went through this assay and about 50 (0.08%) were called active. Many of the other results were omitted from the sample, so actives are more common in it than they were. A number with no mark means an inactive call.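 Rule for the calls: active = inhibition above 30% in each of the two pooled mixtures holding the compound, so the lower value exceeds 30%; inactive = the rest.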

Experiment: blockers of serum C3 deposition on LPS – biochemical, ELISA, human serum, orthogonally pooled compounds, primary screen (AID 1235);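 note: 0% = serum in Mg-EGTA without compound and 100% = EDTA serum blank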
Details: Human serum alternative complement pathway, LPS-coated ELISA, tested in compound mixtures, at 5 µM, hits give high values
Summary of the method: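 Test system: human serum alternative complement pathway, C3 deposition on LPS-coated wells; also added: Plate-bound LPS; doses: 5 µM per compound in ten-compound mixtures; schedule: 1 h at 37 °C; detection: Anti-C3 ELISA, OD 450 nm; evaluation: percent inhibition of C3 deposition onto LPS; repeats: two pool placements per compound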
`O=C1OC(NC(=O)c2ccccc2)C(N2CCOCC2)=C1Cl` (stereo not given) gave an inhibition of 18.5%.
Molecule `CC1CCCN(C(=O)Cn2c(=O)oc3ccccc32)C1` (stereo not given) has an inhibition of -0.77%.
With `Cc1ccc(NC(=O)CCNS(=O)(=O)c2ccc3c(c2)oc(=O)n3C)cc1C` the inhibition was 15.7%.
Molecule `CCOc1ccc(NC(=O)CC2NCCNC2=O)cc1` (stereo not given) has an inhibition of 2.46%.
With `Cc1ccccc1CSc1nnc(-c2ccccn2)n1N` the inhibition was 12.7%.
In the case of `CCCNC(=O)Nc1ccccc1C(=O)Nc1ccc(OC)cc1`, the inhibition is reported as 6.47%.
`C=CCN1C(=O)C(O)(CC(=O)c2ccc(Cl)cc2)c2ccccc21` (stereo not given) showed an inhibition of 8.76%.
`CC(=O)C1C(c2cccc(Oc3ccccc3)c2)NC(=O)NC1(O)C(F)(F)F` (stereo not given) showed an inhibition of 6.73%.
For `O=C(CSc1n[nH]c(-c2cccnc2)n1)Nc1ccnc2ccccc12`, the inhibition was -1.01%.
Work on `CSCCC(NC(=O)C1CCC(C)CC1)C(=O)NCc1ccco1` (stereo not given) yielded an inhibition of 11.6%.
`O=c1c2ccccc2nc(CSc2nnnn2-c2ccccc2)n1-c1ccccc1` showed an inhibition of 16.5%.
`c1c2c(cc3sc(N4CCCCC4)nc13)OCCO2` gave an inhibition of -3.86%.
`COc1ccc(-c2noc(-c3cccc(OC)c3OC)n2)cc1OC` showed an inhibition of 21.6%.
For `COc1ccc(CCNC(=O)CCn2c(=O)oc3ccccc32)cc1OC`, the inhibition was 6.83%.
With `CCOc1cc2c(cc1OCC)C(C(=O)O)C(c1ccc(OC)c(O)c1)N(C)C2=O` (stereo not given) the inhibition was 16.6%.
`CCOc1ccccc1NC(=O)CCc1ccc(C)o1` showed an inhibition of 9.69%.
For `COC(=O)Nc1ccc(S(=O)(=O)N(C)CC(F)(F)C(F)F)cc1`, the inhibition was 13.5%.
`CC(C)CCNC(=O)CN(C(=O)Cn1nnc(-c2ccc(F)cc2)n1)C1CCCC1` gave an inhibition of 0.465%.
Molecule `COC(=O)Cc1c(C)c2ccc(OCC(=O)NCc3ccc4c(c3)OCO4)cc2oc1=O` has an inhibition of 4.91%.
`Cc1cc2c(=O)n(C)c(SCC(=O)c3cc4ccccc4o3)nc2s1` showed an inhibition of 3.24%.
With `O=C(c1cc(-c2ccc(O)cc2)on1)N1CCCc2ccccc21` the inhibition was 9.64%.
In the case of `COC(=O)c1oc2ccc(Br)cc2c1NC(C)=O`, the inhibition is reported as 11.8%.
Molecule `CC1(C)SC2c3ccccc3C(=O)N2[C@@H]1C(=O)NCc1ccco1` (stereo not given in full) has an inhibition of -5.49%.
In the case of `Cc1cc(=O)n2nc(N3CCCC3C(=O)NCCCN3CC(C)CC(C)C3)sc2n1` (stereo not given), the inhibition is reported as 20.4%.
With `COC(=O)C(C)n1cnc2c(nnn2-c2cccc(Cl)c2)c1=O` (stereo not given) the inhibition was 7.95%.
With `Cc1cc(C(=O)O)c(S(C)(=O)=O)s1` the inhibition was 21.7%.
In the case of `C=C(C)Cn1c(N2CCCC2)nc2c1c(=O)[nH]c(=O)n2C`, the inhibition is reported as 13.6%.
With `O=C(Cn1nc(Cc2cccnc2)c2ccccc2c1=O)NCC1COc2ccccc2O1` (stereo not given) the inhibition was 15.7%.
Molecule `COc1ccc(-c2nnn(CC(=O)N(CCO)C(C(=O)NC3CCCC3)c3ccc(F)cc3)n2)cc1` (stereo not given) has an inhibition of 3.14%.
Work on `Cc1ccc(C)c(N2CCN(C(=O)CCc3nc4ccccc4[nH]3)CC2)c1` yielded an inhibition of 18.5%.
Work on `COc1ccc(C2C(C(=O)N3CCN(c4ccc(OC)cc4)CC3)c3ccccc3C(=O)N2C)cc1` (stereo not given) yielded an inhibition of 8.23%.
Molecule `COCCn1nnnc1C(c1ccccc1Cl)N1CCN(c2ccccc2OC)CC1` (stereo not given) has an inhibition of 9.52%.
Work on `O=C(CC(NCCN1CCOCC1)C(=O)O)Nc1cccc(Cl)c1` (stereo not given) yielded an inhibition of -2.21%.
With `Cc1nn(Cc2ccc(Cl)c(Cl)c2)c(C)c1NC(=O)c1cc(C2CC2)on1` the inhibition was 14.3%.
`CC(C(=O)O)N1C(=O)c2cccc3cccc1c23` (stereo not given) gave an inhibition of -0.13%.
In the case of `CCOC(=O)c1cc2sccc2n1Cc1ccc(C#N)cc1`, the inhibition is reported as 8.71%.
With `COc1cc(Cl)c(C)cc1NC(=O)CSc1nnc(-c2ccco2)n1CC(C)C` the inhibition was 10.7%.
In the case of `COc1ccccc1CNC(=O)C1CCCN(S(=O)(=O)c2cccc3cccnc23)C1` (stereo not given), the inhibition is reported as 5.61%.
Work on `O=C(C1CCN(CC2CCCCC2)CC1)N1CCCC1` yielded an inhibition of 4.05%.
In the case of `O=C(NCc1cccnc1)c1cn(-c2ccccc2)nc1-c1cccs1`, the inhibition is reported as 0.865%.
Molecule `Cc1ccc(-c2nc(CS(=O)CC(=O)NC3CCCC3)c(C)o2)cc1` (stereo not given) has an inhibition of 10.5%.
In the case of `O=C(N1CCOCC1)N(Cc1ccccc1)c1ccccn1`, the inhibition is reported as -5.66%.
`COc1ccc(-c2[nH]nc3c2C(c2ccncc2)C(C#N)=C(N)O3)cc1` (stereo not given) gave an inhibition of 0.015%.
Work on `O=C(OCc1cc2ccccc2[nH]c1=O)c1cccnc1` yielded an inhibition of 1.83%.
In the case of `CCOC(=O)N1CCN(CC(=O)c2ccc3c(c2)CCN3)CC1`, the inhibition is reported as 22.3%.
